# Compounds with a hit are over-represented: about 2.1% of the library has one in this group of screens.
# CFTR F508del cor: F508del CFTR correction, initial screen, CFBE line, single point; CFBE cells, YFP halide quenching; stimulated with forskolin plus potentiator P3; % fluorescence drop versus neutral controls; 350,000 tested, 0.36% active; activity (quench increase), % at 7.58 µM;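 active = mean added fluorescence quench of at least 8% versus neutral control, with both replicates also reaching 8%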;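 note: cells transiently co-express mutant CFTR-F508del with the halide-sensitive YFP; corrector assay measuring rescue of mutant channel to the surface after 24 h compound exposure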
# MC4R antag cAMP: MC4R antagonists of cAMP signaling, primary screen, cell-based, TR-FRET, antagonist arm of biased-ligand search; Melanocortin receptor 4 (Homo sapiens), P32245; MC4R-expressing cells, MTII-stimulated cAMP, LANCE TR-FRET; inhibition, % at 6.5 µM; 360,000 tested, 0.48% active; AID 540295, 2011;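 active = inhibition above its plate's cutoff, the mean of tested wells on that plate plus 3 SD, cut at about 29% in these data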
# Target sequence (P32245 whole entry, looked up): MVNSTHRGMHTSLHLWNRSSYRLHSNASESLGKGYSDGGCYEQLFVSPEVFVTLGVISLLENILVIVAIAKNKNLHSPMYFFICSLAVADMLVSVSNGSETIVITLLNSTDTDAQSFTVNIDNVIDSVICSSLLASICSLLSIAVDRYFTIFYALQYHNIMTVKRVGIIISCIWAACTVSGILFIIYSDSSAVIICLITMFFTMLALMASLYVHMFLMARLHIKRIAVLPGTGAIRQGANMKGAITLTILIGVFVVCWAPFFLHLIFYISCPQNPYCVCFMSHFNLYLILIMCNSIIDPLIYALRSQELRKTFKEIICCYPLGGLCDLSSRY
#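 Assay system: U2OS cells stably expressing human melanocortin 4 receptor (MC4R) / Dosing: 6.5 µM / Timing: compound 30 min, challenge 1 h, detection 1 h / Measured by: Eu-cAMP/anti-cAMP TR-FRET, emission 671 nm / Replicates: singlicate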
# MC4R barr agon: MC4R agonists recruiting beta-arrestin, primary screen, cell-based, luminescence, agonist arm of biased-ligand search; Melanocortin receptor 4 (Homo sapiens), P32245; U2OS MC4R beta-arrestin complementation; percent of melanotan II response, DMSO zero; activation, % at 8.9 µM; 360,000 tested, 0.98% active; AID 540308, 2011;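 active = activation above a per-plate cutoff, the mean activation of sample wells on that plate plus 3 SD, cut at about 8% in these data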
# SMARCA2 activ: SMARCA2 (BRM) function activators, primary screen, cell-based, luminescence, high throughput; MG213 cells, MMTV-luciferase reporter, dexamethasone, overnight; activation, % at 9.1 µM; 370,000 tested, 1% active; in the data active = activation above about 7.8%
# SMARCA2 act conf: SMARCA2 (BRM) function activators, confirmation, cell-based, luminescence, triplicate. activation, % at 9.1 µM. 3,500 tested, 30% active. AID 652260, 2013. shares compounds with SMARCA2 activ. MG213 cells, MMTV-luciferase with dexamethasone, overnight; MG213 cells expressing E1A, Rb sequestered; DMSO wells 0%, reference activator 100%;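 active = activation above its plate's cutoff, the mean activation of tested wells plus 3 SD, cut at about 7.9% in these data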
# VP16 Luc act: GAL4-VP16 luciferase reporter activation, counter-screen for SMARCA2 (BRM) activator project, cell-based, pG5luc, luminescence, high throughput; shares compounds with SMARCA2 activ; HEK293 GAL4-VP16 pG5luc reporter; scaled: DMSO wells 0%, SAHA wells 100%; activation, % at 9.1 µM; 3,500 tested, 41% active;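 active = activation above the solvent-only control well mean plus 3 SD, averaged across control plates, cut at about 5.2% in these data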
# Hits are given with their value; – = inactive; · = not tested or not shown.
SMILES,CFTR F508del cor,MC4R antag cAMP,MC4R barr agon,SMARCA2 activ,SMARCA2 act conf,VP16 Luc act
Cc1cccc(S(=O)(=O)N2C[C@H](O)COC[C@H]3O[C@H](CC(=O)NCc4ccc5c(c4)OCO5)CC[C@@H]32)c1,–,·,·,·,·,·
S=C(NNC(=S)Nc1ccc(Cl)cc1)NNc1ccccc1,–,–,–,–,·,·
COc1ccc(N2CCN(C(=O)c3cc(=O)c4cc(Cl)ccc4o3)CC2)cc1,–,–,–,–,·,·
Cc1csc(C(=O)NN)c1N(C)C,–,–,–,9.1,–,–
O=C(Nc1ccc(F)cc1)N[C@@H]1CC[C@@H](CC(=O)N2CCOCC2)O[C@@H]1CO,–,·,·,·,·,·
CCC(=O)N1CC(=O)N2[C@H](C1)[C@@H](c1ccc(-c3ccccc3F)cc1)[C@@H]2CO,–,·,·,·,·,·
CCNC(=O)C[C@@H]1CC[C@H](NS(=O)(=O)c2ccc(C)cc2)[C@H](CO)O1,–,·,·,·,·,·
C[C@@H]1CN([C@H](C)CO)C(=O)c2cc(-c3cccnc3)cnc2O[C@H]1CN(C)C(=O)C1CCCCC1,–,·,·,·,·,·
S=C(NC1CCCC1)N1CCOCC1,–,–,–,8.2,–,–
CCNC(=S)NNC(=O)c1ccccc1OC(F)F,·,–,–,–,·,·
O=C(/C=C/c1ccc(Br)cc1)c1ccc(NC2=NCCCS2)cc1,–,–,–,25,12,–
CCOc1ccc(C(=O)Nc2nc(C)c(C(=O)OC)s2)cc1,–,–,8.3,8.8,8.7,12
O=C(O)c1ccc(COc2ccc3ccccc3c2)o1,–,–,–,8.6,–,8.7
Cc1ccc(C=C2C=C(c3ccccc3)OC2=O)cc1,–,–,–,8.6,–,6.1
O=C(Nc1ccccc1F)C1(c2ccccc2)CC1(Cl)Cl (configuration not stated),·,–,–,9.9,–,–
CC(/C=C1\SC(=S)N(NC(=O)c2ccc(O)cc2)C1=O)=C\c1ccccc1,–,–,–,9.0,–,–
CNC[C@@H]1Oc2cc(C#CC3CCCCC3)ccc2S(=O)(=O)N([C@H](C)CO)C[C@H]1C,–,·,·,·,·,·
Cc1cc2occ(CC(=O)Nc3nnc(C4CC4)s3)c2cc1C,·,–,–,–,·,·
Cc1ccc(NNC(=O)c2c(C)noc2C)cc1Cl,–,–,–,11.9,–,–
COc1cccc(NC(=O)CN2C(=O)NC3(CCc4ccccc43)C2=O)c1 (configuration not stated),–,–,–,9.0,–,–
O=C(c1ccc(F)cc1)C1CCN(Cc2ccccc2F)CC1,–,–,–,–,·,·
O=C(Oc1c(CN2CCOCC2)cc(Cl)c2cccnc12)c1ccccc1Br,–,–,–,8.7,24,–
CCCNC(=O)N1C[C@H](O)COC[C@@H]2O[C@H](CC(=O)NCc3ccncn3)CC[C@H]21,–,·,·,·,·,·
CCCCCOC(=O)Cn1c(=O)oc2ccccc21,–,–,–,–,·,·
O=S(=O)(N[C@@H]1CC[C@H](CCn2cc(-c3ccccn3)nn2)O[C@H]1CO)c1cccc(Cl)c1,–,·,·,·,·,·
SMILES,CFTR F508del cor,MC4R antag cAMP,MC4R barr agon,SMARCA2 activ,SMARCA2 act conf,VP16 Luc act
CN(CC(=O)Nc1ccccc1Br)C(=O)c1ccc(-c2ccc(Cl)cc2)o1,–,–,–,8.9,–,–
CCCCCOc1ccc(C(=O)N(Cc2ccco2)C2CCS(=O)(=O)C2)cc1 (configuration not stated),–,–,–,8.9,–,–
Cc1ccc(C(=O)Oc2oc(-c3ccco3)nc2C=Nc2ccc(Cl)cc2)cc1,·,–,–,8.0,–,20.3
C[C@@H]1CN([C@H](C)CO)C(=O)c2cccc(NS(=O)(=O)c3ccc(Cl)cc3)c2O[C@@H]1CN(C)C(=O)Nc1ccc2c(c1)OCO2,–,·,·,·,·,·
CCCNC(=O)[C@H]1[C@H](CO)[C@H]2Cn3c(ccc(-c4cccnc4)c3=O)[C@@H]1N2C(=O)Nc1ccccc1,–,·,·,·,·,·
CCCCC(=O)Nc1cc(C(=O)NCCc2ccccc2)ccc1Cl,·,–,–,8.2,–,8.8
Cc1ccc(Nc2cccccc2=O)cc1,·,–,–,9.3,–,8.4
CC(C)CCN1CC(C(=O)NCCC2=CCCCC2)CC1=O (configuration not stated),–,–,–,8.1,–,–
Cc1csc(-c2coc3cc(O)cc(C)c3c2=O)n1,–,–,–,9.0,15,7.5
Nc1ccc(Nc2nc(-c3ccncc3)cs2)cc1,–,–,–,13,11,13
Cc1ccc(NC(=O)OC(C)CNC(=O)Oc2cccc(C)c2)cc1 (configuration not stated),–,–,–,11,8.0,–
COc1ccc(-c2csc(-c3ccccc3)n2)c(OC)c1,–,–,–,–,·,·
CNC(=O)C[C@@H]1CC[C@@H]2[C@@H](COc3ccc(NC(=O)Nc4cccc(Cl)c4)cc3C(=O)N2C)O1,–,·,·,·,·,·
CSc1nc(NCCCN(C)C)c2c3c(sc2n1)CN(C)CC3,–,·,·,–,·,·
CN1/C(=C\C(=O)c2cccnc2)Sc2ccccc21,·,–,–,13,–,9.1
COc1cccc(NC(=O)COc2ccc(Br)c(C)c2)c1,–,–,–,9.9,–,–
CCCC1=C(C(=O)OCC)C(c2ccco2)C(C#N)=C(N)O1 (configuration not stated),–,–,–,–,·,·
CCc1cc2c(=O)c(-c3nc(C)cs3)coc2cc1O,–,–,–,–,·,·
C=C1c2ccccc2NC(=O)N1c1ccc(OC)cc1,·,–,–,9.1,13.3,–
COC(=O)/C=C1\OCc2ccc(C)cc21,–,·,·,–,·,·
CC(C)COc1ccc(C(=O)N(Cc2ccco2)C2CCS(=O)(=O)C2)cc1 (configuration not stated),·,–,–,–,·,·
C[C@H](CO)N1C[C@H](C)[C@H](CN(C)CC2CC2)Oc2cc(C#CC3CC3)ccc2S1(=O)=O,–,·,·,·,·,·
COc1ccccc1N(Cc1cc(=O)[nH]c2ccccc12)C(=O)c1ccccc1,–,–,–,9.8,–,–
Cc1cc(NC(=O)c2ccccc2[N+](=O)[O-])ccc1Br,–,–,–,8.2,13,6.3
CCN(CC)S(=O)(=O)c1cc(NC(=O)C(C)N(C)CC(=O)Nc2c(C)cccc2C)ccc1C (configuration not stated),·,–,–,9.2,–,–
CC(=O)Nc1cccc(C(=O)N/N=C/c2cccc(C)n2)c1,–,–,–,11.4,–,–
CN(C)CCCNc1nc2sc3c(c2c(=O)n1CCc1ccccc1)CCCCC3,–,–,–,10,–,–

# Screening data: PubChem BioAssay, several laboratories
